Usually IC50 stands for the concentration needed to halve the response being measured.

For the first assay, the system named is SiHa. Put plainly: Antiproliferative activity against human SiHa cells after 72 hrs by MTT assay. Type of assay: functional, cell-based.
Details: not given
The essentials:
(§1)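 Cells grown in MEM with 10% FCS, 1% non-essential amino acids and 1% penicillin-streptomycin. Seeded at 5000 cells/well, exposed to 0.1–30.0 µM compound for 72 h. MTT (5 mg/ml solution) was then added for 4 h, formazan dissolved in DMSO, and absorbance read at 545 nm. Cisplatin served as positive control. IC50 came from sigmoidal dose–response fits (log inhibitor vs normalized response, variable slope).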
In turn, `C=CCO/N=C1/C=C2C3=CC[C@H]([C@@]4(C)OC(C)(C)O[C@@H]4CCC(C)(C)O)[C@@]3(C)CC[C@@H]2[C@@]2(C)C[C@@H]3OC(C)(C)O[C@@H]3C[C@@H]12` returned an IC50 above 30 µM.

Tested on in another assay: not listed separately
As to the kind of experiment: Synergistic cytotoxicity against mouse L5178 cells assessed as combination index at ED50 using 150:1 test compound to doxorubicin ratio after 48 hrs by MTT-based checkerboard microplate method.
Details: not given
Format: functional. Summed up: (§2)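 Checkerboard microplate combinations of compound with doxorubicin at constant molar ratios. 5 × 10^4 cells/well in McCoy's 5A, 48 h at 37°C, 5% CO2. MTT added to 0.5 mg/mL final for 4 h, SDS/HCl overnight, OD read at 540 and 630 nm. Combination indices derived per ratio for 50%, 75% and 90% growth inhibition by median-effect analysis.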
Regarding `C=CCO/N=C1/C=C2C3=CC[C@H]([C@@]4(C)OC(C)(C)O[C@@H]4CCC(C)(C)O)[C@@]3(C)CC[C@@H]2[C@@]2(C)C[C@@H]3OC(C)(C)O[C@@H]3C[C@@H]12`, the CI is 0.24.

Tested on in another assay: not listed separately
As to the kind of experiment: Synergistic cytotoxicity against mouse L5178 cells expressing human ABCB1 assessed as combination index at ED90 using 7.5:1 test compound to doxorubicin ratio after 48 hrs by MTT-based checkerboard microplate method. Format: functional.
Details: not given
Summed up:
as §2
In the case of `C=CCO/N=C1/C=C2C3=CC[C@H]([C@@]4(C)OC(C)(C)O[C@@H]4CCC(C)(C)O)[C@@]3(C)CC[C@@H]2[C@@]2(C)C[C@@H]3OC(C)(C)O[C@@H]3C[C@@H]12`, the CI is 0.15.

Tested on in a further assay: not listed separately
As to the kind of experiment: Synergistic cytotoxicity against mouse L5178 cells expressing human ABCB1 assessed as combination index at ED90 using 30:1 test compound to doxorubicin ratio after 48 hrs by MTT-based checkerboard microplate method. Format: functional.
Details: not given
The essentials:
as §2
Turning to `C=CCO/N=C1/C=C2C3=CC[C@H]([C@@]4(C)OC(C)(C)O[C@@H]4CCC(C)(C)O)[C@@]3(C)CC[C@@H]2[C@@]2(C)C[C@@H]3OC(C)(C)O[C@@H]3C[C@@H]12`, the CI was 0.34.

Tested on in the next assay: not listed separately
As to the kind of experiment: Synergistic cytotoxicity against mouse L5178 cells expressing human ABCB1 assessed as combination index at ED75 using 15:1 test compound to doxorubicin ratio after 48 hrs by MTT-based checkerboard microplate method.
Details: not given
Type of assay: functional. The essentials:
as §2
With `C=CCO/N=C1/C=C2C3=CC[C@H]([C@@]4(C)OC(C)(C)O[C@@H]4CCC(C)(C)O)[C@@]3(C)CC[C@@H]2[C@@]2(C)C[C@@H]3OC(C)(C)O[C@@H]3C[C@@H]12`, the CI was 0.22.

Tested on in the next assay: not listed separately
Put plainly: Synergistic cytotoxicity against mouse L5178 cells expressing human ABCB1 assessed as combination index at ED75 using 3.75:1 test compound to doxorubicin ratio after 48 hrs by MTT-based checkerboard microplate method. Type of assay: functional.
Details: not given
The essentials:
as §2
For the compound `C=CCO/N=C1/C=C2C3=CC[C@H]([C@@]4(C)OC(C)(C)O[C@@H]4CCC(C)(C)O)[C@@]3(C)CC[C@@H]2[C@@]2(C)C[C@@H]3OC(C)(C)O[C@@H]3C[C@@H]12`, the CI worked out at 0.15.

Tested on in another assay: not listed separately
As to the kind of experiment: Synergistic cytotoxicity against mouse L5178 cells assessed as combination index at ED90 using 300:1 test compound to doxorubicin ratio after 48 hrs by MTT-based checkerboard microplate method. Format: functional.
Details: not given
Summed up: as §2
In the case of `C=CCO/N=C1/C=C2C3=CC[C@H]([C@@]4(C)OC(C)(C)O[C@@H]4CCC(C)(C)O)[C@@]3(C)CC[C@@H]2[C@@]2(C)C[C@@H]3OC(C)(C)O[C@@H]3C[C@@H]12`, the CI is listed as 1.07.

Tested on in a further assay: not listed separately
As to the kind of experiment: Synergistic cytotoxicity against mouse L5178 cells assessed as combination index at ED50 using 75:1 test compound to doxorubicin ratio after 48 hrs by MTT-based checkerboard microplate method. Format: functional.
Details: not given
The essentials:
as §2
As for `C=CCO/N=C1/C=C2C3=CC[C@H]([C@@]4(C)OC(C)(C)O[C@@H]4CCC(C)(C)O)[C@@]3(C)CC[C@@H]2[C@@]2(C)C[C@@H]3OC(C)(C)O[C@@H]3C[C@@H]12`, the CI was determined as 0.58.

The test system of the next assay is HeLa. Put plainly: Antiproliferative activity against human HeLa cells after 72 hrs by MTT assay. Type of assay: functional, cell-based.
Details: not given
The essentials:
as §1
For orientation: Tetrazolium assays rely on reduction of a dye to a coloured formazan, in cell work by metabolically active cells.
`C=CCO/N=C1/C=C2C3=CC[C@H]([C@@]4(C)OC(C)(C)O[C@@H]4CCC(C)(C)O)[C@@]3(C)CC[C@@H]2[C@@]2(C)C[C@@H]3OC(C)(C)O[C@@H]3C[C@@H]12`: the half-inhibitory concentration (IC50) was above 30 µM.

Tested on in another assay: not listed separately
As to the kind of experiment: Cytotoxicity against mouse L5178 cells expressing human ABCB1 after 48 hrs by MTT assay. Format: functional, cell-based. The conditions noted are these: L5178, 48 h. The essentials: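 Parental mouse lymphoma L5178 and the MDR line made by pHa MDR1/A retrovirus transfection, selected with 60 µg/L colchicine. Grown in McCoy's 5A with horse serum at 37°C, 5% CO2. 5 x 10^4 cells/well, serial compound dilutions, 48 h. MTT added to 0.5 mg/mL final for 4 h, then 10% SDS in 0.01 M HCl overnight, OD read at 540 and 630 nm. IC50 taken as median cytotoxic activity (Dm) from control lanes of checkerboard plates, n=2.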
On to `C=CCO/N=C1/C=C2C3=CC[C@H]([C@@]4(C)OC(C)(C)O[C@@H]4CCC(C)(C)O)[C@@]3(C)CC[C@@H]2[C@@]2(C)C[C@@H]3OC(C)(C)O[C@@H]3C[C@@H]12`, for which the concentration for half-maximal inhibition (IC50) turned out to be 52.7 µM.

Tested on in the next assay: not listed separately
Put plainly: Synergistic cytotoxicity against mouse L5178 cells assessed as combination index at ED75 using 75:1 test compound to doxorubicin ratio after 48 hrs by MTT-based checkerboard microplate method. Type of assay: functional.
Details: not given
Summed up:
as §2
Regarding `C=CCO/N=C1/C=C2C3=CC[C@H]([C@@]4(C)OC(C)(C)O[C@@H]4CCC(C)(C)O)[C@@]3(C)CC[C@@H]2[C@@]2(C)C[C@@H]3OC(C)(C)O[C@@H]3C[C@@H]12`, the CI is 0.5.

Tested on in another assay: not listed separately
Put plainly: Synergistic cytotoxicity against mouse L5178 cells assessed as combination index at ED75 using 37.5:1 test compound to doxorubicin ratio after 48 hrs by MTT-based checkerboard microplate method. Type of assay: functional.
Details: not given
Summed up:
as §2
Consider `C=CCO/N=C1/C=C2C3=CC[C@H]([C@@]4(C)OC(C)(C)O[C@@H]4CCC(C)(C)O)[C@@]3(C)CC[C@@H]2[C@@]2(C)C[C@@H]3OC(C)(C)O[C@@H]3C[C@@H]12`, for which the CI was determined as 0.47.

Tested on in a further assay: not listed separately
Put plainly: Synergistic cytotoxicity against mouse L5178 cells expressing human ABCB1 assessed as combination index at ED75 using 60:1 test compound to doxorubicin ratio after 48 hrs by MTT-based checkerboard microplate method. Type of assay: functional.
Details: not given
The essentials: as §2
In the case of `C=CCO/N=C1/C=C2C3=CC[C@H]([C@@]4(C)OC(C)(C)O[C@@H]4CCC(C)(C)O)[C@@]3(C)CC[C@@H]2[C@@]2(C)C[C@@H]3OC(C)(C)O[C@@H]3C[C@@H]12`, the CI is on record as 0.39.

Tested on in a further assay: not listed separately
As to the kind of experiment: Synergistic cytotoxicity against mouse L5178 cells assessed as combination index at ED90 using 600:1 test compound to doxorubicin ratio after 48 hrs by MTT-based checkerboard microplate method. Type of assay: functional.
Details: not given
The essentials: as §2
On to `C=CCO/N=C1/C=C2C3=CC[C@H]([C@@]4(C)OC(C)(C)O[C@@H]4CCC(C)(C)O)[C@@]3(C)CC[C@@H]2[C@@]2(C)C[C@@H]3OC(C)(C)O[C@@H]3C[C@@H]12`, for which the CI is on record as 1.12.

These data come from ChEMBL document CHEMBL4145462, “Nitrogen-containing ecdysteroid derivatives vs. multi-drug resistance in cancer: Preparation and antitumor activity of oximes, oxime ethers and a lactam” (Eur J Med Chem, 2018).
